The text below walks through data of ChEMBL document CHEMBL1154303, “Cytotoxic and antiplasmodial compounds from the roots of Strophioblachia fimbricalyx” (J Nat Prod, 2009).

One assay deals with NCI-H187. Description: Cytotoxicity against human NCI-H187 cells by SRB assay. It counts as functional, cell-based. In general terms: In SRB staining, fixed cells bind dye roughly in proportion to their protein.
Another assay concerns KB. Briefly: Cytotoxicity against human KB cells by SRB assay. Type of assay: functional, cell-based.
The subject of the next assay is Vero. Description: Cytotoxicity against african green monkey Vero cells by SRB assay. It counts as cell-based. Conditions: Chlorocebus sabaeus.
The subject of another assay is MCF7. Briefly: Cytotoxicity against human MCF7 cells by SRB assay. It counts as functional, cell-based.
For the next assay, the system named is Plasmodium falciparum. Briefly: Antiplasmodial activity against multidrug-resistant Plasmodium falciparum K1 assessed as [G-3H]hypoxanthine uptake after 24 hrs by scintillation counting. It counts as functional, organism-based. Conditions: K1, 24 h. In a few lines: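 Microculture radioisotope technique on the multidrug-resistant K1 strain of P. falciparum; activity reported in µg/mL.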

Assay [1] relates to Radical scavenging activity. Description: Antioxidant activity assessed as DPPH radical scavenging activity. It counts as functional. In a few lines:
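DPPH radical-scavenging test run per a published method. Activity is expressed in µg/mL, and a positive control substance was included.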
In general terms: DPPH is a stable violet radical that fades when it is reduced.

SMILES strings stand for the structures. In brackets after ≈: the same amount, converted by molar mass.

A word on the IC50: it is the concentration at which inhibition is half-maximal. As to `Cc1c2ccncc2c(C)c2c1[nH]c1ccccc12` [ELLIPTECINE], the IC50 in the assay with NCI-H187 stood at 0.44 µg/mL (≈ 1.79 µM); with KB, 0.48 µg/mL (≈ 1.95 µM); with Vero, 0.48 µg/mL (≈ 1.95 µM).
For the compound `COc1cccc2c1C(=O)c1c(O)c3c(c(O)c1C2=O)C[C@@](O)(C(=O)CO)C[C@@H]3O[C@H]1C[C@H](N)[C@H](O)[C@H](C)O1` [DOXORUBICIN], the IC50 was determined as 0.04 µg/mL (≈ 0.0736 µM) with NCI-H187 and 0.13 µg/mL (≈ 0.239 µM) with KB.
For `COC1=Cc2c(cc(OC)c3cc(C)c(OC)cc23)C(C)(C)C1=O` [TRIGONOSTEMONE], the half-inhibitory concentration (IC50) was over 5 µg/mL in the assay on NCI-H187; over 5 µg/mL in the assay on KB; over 5 µg/mL with MCF7; over 20 µg/mL with Vero; over 20 µg/mL in the assay with Plasmodium falciparum; over 100 µg/mL in assay [1].
For the compound `C[C@H]1[C@@H](O)O[C@@H]2O[C@@]3(C)CC[C@H]4[C@H](C)CC[C@@H]1[C@@]24OO3` [ARTENIMOL], in the assay with Plasmodium falciparum, the IC50 is 0.004 µg/mL (≈ 0.0141 µM).
On to `COC1=Cc2c(cc(O)c3cc(C)c(OC)cc23)C(C)(C)C1=O`, for which the IC50 in the assay with NCI-H187 is 0.8 µg/mL (≈ 2.56 µM); in the assay on KB, 0.8 µg/mL (≈ 2.56 µM); with MCF7 it was 2.9 µg/mL (≈ 9.28 µM); in the assay on Vero, 3.1 µg/mL (≈ 9.92 µM); with Plasmodium falciparum, 2.7 µg/mL (≈ 8.64 µM); in assay [1] it was 29.1 µg/mL (≈ 93.2 µM).
Take `Cc1cc(C(C)(C)C)c(O)c(C(C)(C)C)c1` [BUTYLATED HYDROXYTOLUENE]: the IC50 in assay [1] was 18.8 µg/mL (≈ 85.3 µM).
Turning to `COc1cc2c(cc1C)c(OC)cc1cc(C)c(=O)cc(OC)c12`, the IC50 in the assay with NCI-H187 is over 5 µg/mL; in the assay on KB it was 3.9 µg/mL (≈ 12 µM); in the assay on MCF7, over 5 µg/mL; in the assay on Vero, over 20 µg/mL; in the assay on Plasmodium falciparum, over 20 µg/mL; in assay [1], over 100 µg/mL.
On to `COc1cc2c(cc1C)c(OC)cc1cc(C)c(=O)c(OC)cc12`, for which the IC50 in the assay with NCI-H187 is over 5 µg/mL; in the assay with KB, 4 µg/mL (≈ 12.3 µM); in the assay on MCF7, over 5 µg/mL; with Vero, over 20 µg/mL; with Plasmodium falciparum, 3.2 µg/mL (≈ 9.87 µM); in assay [1], over 100 µg/mL.
